The values that follow come from ChEMBL document CHEMBL4152290, “1H-Benzo[d]imidazoles and 3,4-dihydroquinazolin-4-ones: Design, synthesis and antitubercular activity” (Eur J Med Chem, 2018).

Values after ≈ are worked out from the molar mass of the structure shown.

Holding throughout (format): functional
Experiment [1] deals with Mycobacterium tuberculosis. As to the kind of experiment: Antitubercular activity against isoniazid/ethambutol-resistant Mycobacterium tuberculosis isolate CDCT27 harboring katG mutant gene after 7 days by resazurin dye based assay. The method, boiled down:
(§1)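 Resazurin microtiter MIC in 7H9 with 10% ADC. Two-fold dilutions from 1 mg/mL DMSO stocks span 25.0–0.05, 10.0–0.02 or 0.02–0.0004 µg/mL, with 2.5% DMSO final. Inoculum is bead-declumped culture grown in 7H9/10% OADC/0.05% Tween 80, diluted to OD600 0.006. Plates run 7 days at 37 °C, then 0.01% resazurin for 48 h. MIC is the lowest concentration preventing the blue-to-pink change. Three independent tests.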

In experiment [2] the test system is Mycobacterium tuberculosis. As to the kind of experiment: Antitubercular activity against multidrug-resistant Mycobacterium tuberculosis isolate CDCT16 harboring rpoB/katG/inhA mutant gene after 7 days by resazurin dye based assay. The essentials: as §1
Experiment [3] concerns Mycobacterium tuberculosis. Nature of the experiment: Antitubercular activity against multidrug-resistant Mycobacterium tuberculosis isolate CDCT10 harboring rpoB/katG mutant gene after 7 days by resazurin dye based assay. The method, boiled down:
as §1

The test system of experiment [4] is Mycobacterium tuberculosis. As to the kind of experiment: Antitubercular activity against Mycobacterium tuberculosis isolate CDCT28 harboring rpoB mutant gene after 7 days by resazurin dye based assay. The method, boiled down:
as §1

Consider `O=C(CSc1nc2ccccc2c(=O)[nH]1)NC1CCCCC1`, for which the MIC came to 0.25 µM (≈ 0.0794 µg/mL) in experiment [1], 0.97 µM (≈ 0.308 µg/mL) in experiment [2], 0.5 µM (≈ 0.159 µg/mL) in experiment [3] and 0.5 µM (≈ 0.159 µg/mL) in experiment [4].
Consider `CC1CCC(NC(=O)CSc2nc3ccccc3c(=O)[nH]2)CC1` (configuration not stated), for which the MIC in experiment [1] came to 0.12 µM (≈ 0.0398 µg/mL); in experiment [2], 0.48 µM (≈ 0.159 µg/mL); in experiment [3], 0.24 µM (≈ 0.0795 µg/mL); in experiment [4], 0.24 µM (≈ 0.0795 µg/mL).
Regarding `CC1CCCCC1NC(=O)CSc1nc2ccccc2c(=O)[nH]1` (configuration not stated), the MIC stood at 0.96 µM (≈ 0.318 µg/mL) in experiment [1], 3.9 µM (≈ 1.29 µg/mL) in experiment [2], 0.95 µM (≈ 0.315 µg/mL) in experiment [3] and 1.9 µM (≈ 0.63 µg/mL) in experiment [4].
For `C[C@H]1CC[C@H](NC(=O)CSc2nc3ccccc3c(=O)[nH]2)CC1`, in that order: 0.12 µM (≈ 0.0398 µg/mL), 0.24 µM (≈ 0.0795 µg/mL), 0.12 µM (≈ 0.0398 µg/mL) and 0.12 µM (≈ 0.0398 µg/mL).
Taken in the same sequence, the figures for `O=C(CSc1nc2ccccc2c(=O)[nH]1)NC1CCCCCC1` were 0.24 µM (≈ 0.0795 µg/mL), 0.93 µM (≈ 0.308 µg/mL), 0.48 µM (≈ 0.159 µg/mL) and 0.48 µM (≈ 0.159 µg/mL).
For `CC1CCCC(NC(=O)CSc2nc3ccccc3c(=O)[nH]2)C1` (configuration not stated), in that order: 0.24 µM (≈ 0.0795 µg/mL), 0.9 µM (≈ 0.298 µg/mL), 0.94 µM (≈ 0.312 µg/mL) and 0.93 µM (≈ 0.308 µg/mL).
For `O=C(CSc1nc2ccccc2c(=O)[nH]1)NCC1CCCCC1`, the minimal inhibitory concentration (MIC) in experiment [1] came out at 0.48 µM (≈ 0.159 µg/mL); in experiment [2] it was 0.93 µM (≈ 0.308 µg/mL); in experiment [3], 0.93 µM (≈ 0.308 µg/mL); in experiment [4], 0.93 µM (≈ 0.308 µg/mL).
Consider `NNC(=O)c1ccncc1` [ISONIAZID], for which the minimal inhibitory concentration (MIC) in experiment [1] was 182.3 µM (≈ 25 µg/mL); in experiment [2], over 729.2 µM; in experiment [3] it was 45.6 µM (≈ 6.25 µg/mL); in experiment [4], 2.84 µM (≈ 0.389 µg/mL).
